PolyA inh: inhibitors of polyadenylation in S. cerevisiae. S. cerevisiae SKY197-pL101 polyadenylation reporter, beta-gal luminescence; efflux-impaired pdr1/pdr3 knockout yeast; score 100 = 6 SD above DMSO. activity score, % at 12 µM. hit rate 0.02% among 300,000. AID 1875;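 active = lowest replicate activity score at least 50, where 100 means six control SD above control mean; inconclusive = lowest score under 50 but half or more replicates reach 50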;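 also: yeast exposed to compound for 9 h at 30 °C; higher score means more reporter readthrough which indicates perturbed polyadenylation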
Efflux pump inh: antifungal efflux pump inhibition, Nile Red retention; S. cerevisiae Candida pump triplex; inhibition, % at 10 µM; hit rate 0.44% among 330,000;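 active = plate passing quality check with inhibition over a set limit, or well fluorescence over plate mean plus 4 SD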;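 also: Nile Red retained in pooled yeast measured as flow cytometry median fluorescence; 0% = buffer negative control and 100% = Enniatin B positive control; higher means more Nile Red kept so more efflux inhibition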
AI-2 QS mod: Vibrio harveyi AI-2 quorum sensing modulation. Vibrio harveyi JMH597 AI-2 luminescence/OD600 ratio, 9 h; hits give low values; strain lacks LuxN and CqsS sensors; 0 = neutral-control median. activity change, % at 7.5 µM. hit rate 0.4% among 300,000; in the data active = activity change below about -75%, passing the limit was not always enough; inconclusive = no clear call, values can overlap the other calls;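 also: luminescence divided by OD600 gain over 9 h not by final OD600 alone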
HDAC3 inhib: inhibitors of human histone deacetylase 3. recombinant HDAC3, fluorogenic peptide/trypsin coupled, fluorescence. inhibition, % at 8.3 µM. hit rate 0.15% among 320,000. O15379; in the data active = inhibition above about 26%, passing the limit was not always enough; inconclusive = no clear call, values can overlap the other calls
Target sequence (O15379 whole entry, looked up): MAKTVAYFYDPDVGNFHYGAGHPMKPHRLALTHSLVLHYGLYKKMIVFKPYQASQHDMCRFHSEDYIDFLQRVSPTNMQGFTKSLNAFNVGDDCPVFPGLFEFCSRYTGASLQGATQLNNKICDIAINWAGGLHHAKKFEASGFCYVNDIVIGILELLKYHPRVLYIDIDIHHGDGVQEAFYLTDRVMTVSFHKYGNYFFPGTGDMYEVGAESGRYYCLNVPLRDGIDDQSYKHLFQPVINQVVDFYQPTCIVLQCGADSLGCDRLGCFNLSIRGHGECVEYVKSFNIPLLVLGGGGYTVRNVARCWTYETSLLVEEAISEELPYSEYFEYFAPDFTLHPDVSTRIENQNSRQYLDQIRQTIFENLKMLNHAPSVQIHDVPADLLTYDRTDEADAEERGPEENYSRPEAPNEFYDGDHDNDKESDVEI
T cruzi repl: T. cruzi replication inhibition; T. cruzi beta-gal in NIH3T3, luminescence, 90 h; inhibition, % (no concentration beside the values); hit rate 1.4% among 300,000; AID 1885;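 active = mean inhibition across valid replicates above about 55%, limit read from the data; inconclusive = mean below that limit but half or more replicates reach it; inactive = mean below it, under half of replicates reach it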;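 also: signal also drops with host cell toxicity which is not excluded here; 0% = plate median of DMSO wells and 100% = zero luminescence signal; higher percent means less beta-gal luminescence so fewer parasites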
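Test system: β-gal T. cruzi (Tulahuen C4) inside NIH/3T3 cells / Quantity: 5,000 cells/well / Measured by: luminescence from GalScreen with 0.05% NP40, read after 60 min / Medium: DMEM plus 2% FBS / Measure: parasite load inhibition, % / Reagent: Tulahuen C4 trypomastigotes, 5000/well / Schedule: co-culture of at least 90 h after 3 h attachment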
Starred values were filed as active, the others as inactive; ? = inconclusive; . = no result shown. Hits are enriched below; roughly 2.2% of the tested compounds scored in any of these assays.

SMILES	PolyA inh	Efflux pump inh	AI-2 QS mod	HDAC3 inhib	T cruzi repl
COc1ccccc1CN=C1NC(=O)C(CC(=O)Nc2ccc(C(C)=O)cc2)S1 (configuration not stated)	16	0	23	6	-2
O=C(Nc1ccncc1)Nc1cc(Cl)ccc1Cl	-3	0	-4	-2	57*
C(=N\NC1=Nc2cccc3cccc1c23)/c1ccccn1	-65	.	27	.	65*
O=C(Nc1ccccc1O)c1ccc(NS(=O)(=O)c2cccc3cccnc23)cc1	1	0	11	103*	-16
COc1ccc2nc3cc(Cl)ccc3c(Nc3cc(CN4CCCC4)c(O)c(CN4CCCC4)c3)c2n1	10	0	13	-5	59*
N=C(N)c1ccc(Cl)cc1	-8	0	0	-1	-11
Clc1c2c(nc3ccccc13)CCC2	-9	0	2	-3	2
Cc1cc(C)c(S(=O)(=O)c2ccccc2Cl)c(Cl)n1	-10	0	11	-4	55*
CCOc1ccc(-n2c(-c3ccc(Cl)cc3)c[n+]3c2SCC3)cc1	2	0	20	10	62*
CCN(C(=O)COC(=O)c1cccnc1SC)c1c(N)n(Cc2ccccc2)c(=O)[nH]c1=O	.	0	.	9	.
Cc1ccccc1NC(=O)NC1(C(=O)N2CCC(C(N)=O)CC2)CCCCC1	-3	0	16	2	-5
Cc1ccc(NP(=O)(c2ccc(N(C)C)cc2NC(=O)c2cccs2)N2CCOCC2)cc1Cl (configuration not stated)	15	0	5	13	61*
CC[n+]1c(/C=C2\Sc3ccccc3N2C)ccc2cccc(C)c21	-101	.	?	.	63*
Cn1c(=O)c2c([nH]c(=S)n2CCCc2ccccc2)n(C)c1=O	6	0	45	41*	1
O=C(COc1ccccc1)Nc1nnc(-c2ccc(Cl)cc2)o1	-8	0	-90*	-3	1
CCCOCc1ccc(O)c2ncccc12	6	0	24	0	57*
CCCCn1c(N)c(N(CC(C)C)C(=O)C2CCN(S(=O)(=O)c3ccc(C)c(C)c3)CC2)c(=O)[nH]c1=O	3	0	46	-5	2
CC(C)(C)c1ccc(C(=O)NNc2cc(N3CCCCC3)nc(N3CCCCC3)n2)cc1	-14	0	16	-1	93*
Cc1cc(C)c2sc(N(CCCN(C)C)C(=O)c3ccc(S(=O)(=O)N4CCCc5ccccc54)cc3)nc2c1	9	0	25	6	60*
Cc1ccc(NS(=O)(=O)c2ccc(Cl)c(NC(=S)NC(=O)C3CCCCC3)c2)cc1Cl	-27	0	4	13	43
CCN1CCN(c2cc(-c3ccccc3)nc3cc(-c4cccc(F)c4)nn23)CC1	-17	1.3*	4	-22	36
CCOC(=O)c1cc(-c2ccccc2)n(CCC(=O)N2CCN(c3ccccn3)CC2)c1C	16	0	5	-1	16
O=C(c1ccco1)N(CCCN1CCOCC1)c1nc(-c2ccc(Cl)cc2)cs1	12	0	3	-1	67*
N#Cc1c(NC(=S)NC(=O)c2ccccc2)sc2c1CCN(CCc1ccccc1)C2	11	0	9	7	71*
CNc1ncnc(Sc2ccc(Cl)cc2)c1[N+](=O)[O-]	-16	0	16	-3	66*
CCOc1ccc(N2C(=O)Nc3ccccc3C2(O)C(=O)N2CCN(c3ccccn3)CC2)cc1 (configuration not stated)	-9	0	10	-2	4
C/C(=N\NC(=O)Cc1ccc(Cl)cc1)c1ccc(F)cc1	-9	0	13	5	-16
COc1ccc(NCc2nc3ccccc3n2CCOc2ccccc2)cc1	6	0	0	1	69*
Cc1sc2nc(CN(C(=O)NC3CCCCC3)C3CCCCC3)[nH]c(=O)c2c1C	13	0	21	-2	-5
COC(=O)c1ccc(CSc2nc3ccc(C)cc3[nH]2)o1	-11	0	17	0	-20
